CCR6 antagonist – antagonists of human CCR6 receptor | CHO-K1 CCR6 PathHunter beta-arrestin, luminescence, CCL20-stimulated | inhibition, % at 20 µM | 340,000 tested, 0.49% active | P51684;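 active = compounds whose inhibition of the agonist-driven luminescence signal at 20 µM reaches about 50%, limit read from the data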;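 note: cells stimulated with CCL20 at 14 nM final; plate controls were DMSO with CCL20 for no effect and DMSO without agonist for full effect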
APJ antag – antagonists of human APJ apelin receptor; P35414; CHO-K1 APJ beta-arrestin complementation, luminescence; inhibition, % at 20 µM; 330,000 tested, 0.32% active;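 active = inhibition above about 40% at 20 µM, limit read from the data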;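 note: cells challenged with 10 nM apelin-13 agonist together with compound; plate controls were apelin-13 plus DMSO wells for no effect and DMSO wells lacking apelin-13 for full effect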
EBI2 block – EBI2 (human) antagonism. AID 651636. inhibition, % at 5 µM. EBI2 beta-arrestin recruitment, luminescence, 7a,25-OHC stimulated. P32249. 360,000 tested, 0.81% active; in the data active = inhibition above about 38%;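 note: enzyme fragment complementation signal reports receptor beta-arrestin coupling in cells; 0% = agonist plus DMSO wells and 100% = wells without agonist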
CXCR6 inh – CXCR6 (human) receptor inhibition | CHO-K1 PathHunter CXCR6 beta-arrestin, luminescence | inhibition, % at 20 µM | 360,000 tested, 0.36% active | AID 602244; in the data active = inhibition above about 34%, passing the limit was not always enough;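 note: antagonist mode with CXCL16 agonist at 10 nM final; 0% = 10 nM CXCL16 with DMSO and 100% = unstimulated wells without agonist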
APJ ag – APJ receptor agonism; P35414; CHO-K1 APJ PathHunter beta-arrestin, luminescence; 0% DMSO wells, 100% apelin; activation, % at 20 µM; 330,000 tested, 0.11% active; AID 2520;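 active = activation more than six SD over the plate average, tested at 20 µM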;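 note: 0% = DMSO alone and 100% = apelin-13 at 10 nM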
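Test system – PathHunter CHO-K1 APJ (AGTRL-1) beta-arrestin reporter cells · Input – 1000 cells/well · Compound – single test compound dose, 20 µM final, 1% DMSO · Times – compound stimulation 90 min at 25 °C, detection 60 min · Technique – beta-gal luminescence · Read-out basis – APJ–arrestin association signal · Control set – negative DMSO alone, positive Apelin-13 at 10 nM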
m5-HT2A agonist – agonists of mouse serotonin 5-HT2A receptor (HTR2A); CHO-K1 mHTR2A beta-arrestin complementation, luminescence; percent of 30 µM serotonin response; activation, % at 7.6 µM; 360,000 tested, 0.66% active; AID 624169;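 active = activation above a run cutoff, the mean activation of all tested compounds plus 3 SD, cut at about 14% in these data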;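 note: 0% = plate median of compound wells and 100% = 30 µM serotonin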
MOR ag counter – activates human mu opioid receptor in HTR2A counterscreen; AID 624380; 2,300 tested, 5.3% active; activation, % at 9.3 µM; shares compounds with m5-HT2A agonist; U2OS OPRM1 beta-arrestin PathHunter, luminescence; DMSO 0%, DAMGO 9.3 µM 100%;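 active = mean activation above the mean of DMSO-only wells plus 3 SD, cut at about 0.5% in these data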
Target sequence (P35372 whole entry, looked up): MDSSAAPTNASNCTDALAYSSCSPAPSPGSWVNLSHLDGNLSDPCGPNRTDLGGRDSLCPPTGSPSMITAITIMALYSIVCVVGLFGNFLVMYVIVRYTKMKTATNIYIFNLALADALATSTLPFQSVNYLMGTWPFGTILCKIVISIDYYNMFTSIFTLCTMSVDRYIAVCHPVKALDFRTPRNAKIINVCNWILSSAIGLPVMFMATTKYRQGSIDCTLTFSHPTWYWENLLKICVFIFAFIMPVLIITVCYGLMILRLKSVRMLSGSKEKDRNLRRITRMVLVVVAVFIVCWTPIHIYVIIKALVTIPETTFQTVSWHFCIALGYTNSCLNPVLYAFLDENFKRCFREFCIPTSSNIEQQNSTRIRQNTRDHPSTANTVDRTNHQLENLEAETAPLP
HTR2A ag conf – mouse HTR2A agonism confirmed; shares compounds with m5-HT2A agonist; CHO-K1 PathHunter beta-arrestin recruitment, luminescence; DMSO 0%, 30 µM serotonin 100%; activation, % at 7.6 µM; 2,300 tested, 19% active;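 active = mean activation across triplicates above the hit threshold derived in the original primary screen, cut at about 15% in these data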
* = called active by the depositor; . = no result given. Only some compounds are listed: those with a hit (about 2.1% of all), similar ones and a draw of the others.

SMILES | CCR6 antagonist | APJ antag | EBI2 block | CXCR6 inh | APJ ag | m5-HT2A agonist | MOR ag counter | HTR2A ag conf
CCOC(=O)CN1CCS(=O)(=O)CC1 | 9 | 12 | 8 | -2 | -2 | 16* | 0 | 2
CC(=O)N1CCN(C(=O)c2ccc(Cl)c(NC(=O)c3cccs3)c2)CC1 | 2 | 10 | -3 | 4 | -2 | 15* | -1 | -3
NNC(=O)C1COc2cc3ccccc3cc2O1 (configuration not stated) | 3 | -2 | 4 | 4 | -1 | 4 | . | .
COc1ccccc1CNC(=O)C1CCC1 | 2 | 10 | -12 | 3 | -2 | 15* | -1 | -3
CCOCCCNC(=O)c1cn(CC)c2ccc(S(=O)(=O)N3CCOCC3)cc2c1=O | 7 | 3 | -4 | 14 | 0 | 9 | . | .
Nc1nncn1C(=O)c1ccccc1Cl | 3 | -39 | -17 | 10 | 4 | 0 | . | .
Cc1ccccc1NC(=S)NC(NC(=O)c1ccco1)C(Cl)(Cl)Cl (configuration not stated) | 16 | 19 | -1 | 4 | -4 | 17* | -1 | -6
CCOc1ccc(C(=O)/C=C/Nc2ccc(S(=O)(=O)Nc3onc(C)c3C)cc2)cc1 | 25 | 7 | 2 | 9 | -2 | 6 | . | .
Fc1ccc(Oc2nc(-c3ccccc3)nnc2C(F)(F)F)cc1 | 30 | -2 | -7 | 30 | -1 | 1 | . | .
CCOc1ccc2oc(-c3ccccc3)c(C(=O)N(C)C)c2c1 | 20 | -30 | 10 | -6 | -3 | -4 | . | .
CCOc1ccc(S(=O)(=O)NCCC(=O)NCc2ccc(OC)c(OC)c2)cc1 | 6 | -1 | -5 | 3 | -4 | 14* | 1.5* | 8
O=C1c2ccccc2C(=O)N1CCc1c[nH]c2ccc(O)cc12 | 14 | 0 | -1 | 3 | 2 | 18* | -1 | -5
CCC(C)(C)c1ccc(OCCCC[n+]2ccc(C)cc2)c(C(C)(C)CC)c1 | -3 | 13 | . | . | -3 | . | . | .
O=C(Nc1ccc(Cl)cc1)N1CCN(Cc2ccc3c(c2)OCO3)CC1 | 5 | 2 | 31 | -6 | 1 | -1 | . | .
Cc1cc(S(=O)(=O)Nc2cccnc2)c(C)s1 | -10 | 8 | 1 | 2 | -1 | 21* | 0 | -1
NS(=O)(=O)c1ccc(Oc2ccc(S(N)(=O)=O)cc2)cc1 | 0 | 0 | -5 | 4 | 1 | -4 | . | .
Oc1cc2c(c(Cl)c1O)CCNCC2c1ccccc1 (configuration not stated) | -1 | -4 | -1 | -5 | -1 | 24* | 0 | 100*
C=C(C)C1CC=C(CN2CC(C)OC(C)C2)CC1 (configuration not stated) | -6 | -2 | -10 | -11 | -5 | 1 | . | .
C=C(C)c1cccc(C(C)(C)NC(=O)Nn2cnnc2)c1 | 3 | 11 | 9 | 0 | -1 | 16* | -1 | 16*
CCC(C)CN1C(=O)CSCC1(C)C(=O)Nc1ccc2c(c1)OCCO2 (configuration not stated) | . | . | 1 | . | . | 0 | . | .
COc1ccc(Cc2c(O)nc(SCC(C)C)[nH]c2=O)cc1 | 12 | 2 | -8 | 1 | -4 | 14* | -1 | -2
Cn1cc(SCC(=O)Nc2ccc3c(c2)OCO3)c2ccccc21 | 13 | 17 | 0 | -4 | -1 | -4 | . | .
Cc1cc(NC(=O)CN2CC(C)OC(C)C2)n(-c2nc3ccccc3s2)n1 (configuration not stated) | 8 | 21 | 18 | 4 | -1 | 2 | . | .
COc1ccc(S(=O)(=O)Nc2c(C(=O)O)[nH]c3ccccc23)c(OC)c1 | 6 | 5 | 6 | -3 | -3 | 6 | . | .
Cc1ccccc1OCC(=O)NCC(c1cccs1)N1CCOCC1 (configuration not stated) | -4 | -3 | -2 | -6 | -1 | 18* | 0 | -3
SMILES | CCR6 antagonist | APJ antag | EBI2 block | CXCR6 inh | APJ ag | m5-HT2A agonist | MOR ag counter | HTR2A ag conf
COC(=O)/C=C1\SC(=NC(=O)c2ccc(C)cc2)NC1=O | 13 | 7 | 1 | -5 | -3 | -1 | . | .
Cc1ccc(/C=C2\SC(N3CCCC3)=NC2=O)cc1 | . | 4 | . | . | -1 | . | . | .
COc1cccc(Nc2nc(-c3sc(N)nc3C)cs2)c1 | 6 | -34 | 2 | -7 | 0 | 2 | . | .
Cc1ccsc1/C=N/NC(=O)CNC(=O)c1c(F)cccc1Cl | 3 | -6 | 1 | 13 | -3 | 0 | . | .
O=C(/C=C/c1ccco1)N1CCN(S(=O)(=O)c2ccccc2)CC1 | 3 | -6 | 9 | 6 | -3 | 0 | . | .
COc1ccc2cc(C#CC3=CC(=O)C[C@H](c4ccc(F)cc4)C3)ccc2c1 | . | . | -2 | -6 | . | -1 | . | .
CN(C)CCNC(=O)c1cc2ccccc2oc1=O | -10 | -4 | -5 | -7 | -2 | 16* | 0 | -3
COc1cc(C(=O)N2CCN(C3CCCCC3)CC2)cc(OC)c1OC | -10 | -28 | 19 | 2 | -1 | 15* | 0 | -3
CN(Cc1ccccc1Cl)C(=O)C1CC(=O)N(c2ccc3c(c2)OCCO3)C1 (configuration not stated) | 12 | 5 | -14 | -3 | 3 | -1 | . | .
Cn1c(=O)[nH]c(=O)c2c1nc(SCC(=O)O)n2Cc1ccccc1 | 0 | 14 | -5 | -10 | -1 | 6 | . | .
COC(=O)NCCc1cc(OC)c(OC)cc1S(=O)(=O)N1CC(=O)Nc2ccccc21 | 8 | 6 | -2 | 7 | -3 | 15* | 0 | -1
CC1(C(=O)NCC2CC2)Cc2c(-c3cccc(C(N)=O)c3)ccnc2O1 (configuration not stated) | . | . | -2 | -6 | . | 14* | -1 | -1
COc1ccc(-c2csc(NC(=O)Nc3ccccc3)n2)cc1 | -2 | -5 | 10 | -15 | 1 | 19* | 0 | 7
COc1ccc(CN2CCN(C(=O)c3ccco3)CC2)c(OC)c1OC | -2 | -5 | -7 | 0 | -1 | 29* | -1 | 78*
COc1ccc(C(=O)C2CCCN(Cc3ccc4c(c3)OCCO4)C2)cc1F (configuration not stated) | 4 | 4 | 6 | -3 | -6 | 10 | . | .
COc1ccc(Cl)cc1NC(=O)C(=O)N/N=C/c1cc(C)n(-c2ccc(C)cc2)c1C | 8 | 4 | 2 | 2 | -4 | 18* | -1 | -4
Oc1ccc(C(c2nnnn2CCc2ccccc2)N2CCN(c3nc4ccccc4s3)CC2)cc1 (configuration not stated) | 12 | -8 | 26 | -5 | -1 | 22* | -1 | -2
CC(=O)Nc1ccc(C(=O)OCc2ccc(Cl)c(Cl)c2)cc1 | 14 | -24 | 10 | -4 | -3 | -4 | . | .
